# T cell modulator: T cell immune modulators affecting CD8 T cell-vesicle binding | 2C CD8+ T cell-vesicle binding, flow cytometry; active compounds read low | response (vesicle binding), % at 7 µM | 330,000 compounds, 0.068% hits;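 active = response, share of CD8 T cells binding vesicles, and their 90th percentile fluorescence all below set limits, cut at about 80% in these data, passing the limit was not always enough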;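 also: values below 100% mean blocked vesicle binding to the CD8+ T cells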
#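 Read-out – percent CD8+ FL2 mean versus row control · System – murine 2C transgenic CD8+ T lymphocytes · Times – 1.5 h cell–vesicle binding at 37 °C, then 20 min icy labelling · Control set – naked vesicles low, QL9 vesicles with vehicle high · Detection – cytometric PE anti-B7-1 and Alexa647 anti-CD8 signals after 1% paraformaldehyde fixation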
# beta cell repl: inducers of beta-cell replication in MIN6 cells. MIN6 cells proliferation, ATPlite luminescence, 48 h; cells starved in 0.2% serum; 100% = growth in 10% serum. proliferation, % at 10 µM. 330,000 compounds, 0.29% hits. AID 2380;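 active = compounds whose signal lies at least 3.5 SD above the mean of all wells on their plate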;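 also: 0% = DMSO-treated cells in low-serum medium and 100% = 10% serum control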
# KLK7 zymogen act: activates the human kallikrein-7 zymogen | P49862 | purified proKLK7, EDANS-DABCYL substrate fluorescence; 100% is mature enzyme control, 0% vehicle | activation, % at 7 µM | 370,000 compounds, 0.9% hits;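 active = activation above the mean of all tested compounds plus 3 SD, computed per campaign excluding outliers beyond control limits, cut at about 13% in these data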
# Target sequence (P49862 whole entry, looked up): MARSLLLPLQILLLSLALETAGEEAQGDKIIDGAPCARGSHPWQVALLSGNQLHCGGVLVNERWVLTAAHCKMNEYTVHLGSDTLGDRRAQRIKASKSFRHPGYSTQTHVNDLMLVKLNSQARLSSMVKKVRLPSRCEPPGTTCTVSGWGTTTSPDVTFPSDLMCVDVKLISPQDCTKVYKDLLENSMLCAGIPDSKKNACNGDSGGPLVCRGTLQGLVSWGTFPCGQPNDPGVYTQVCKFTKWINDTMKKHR
# Rce1 inh: inhibitors of yeast Ras-converting enzyme. AID 2563. Q03530. yeast membranes, quenched prenylated peptide cleavage fluorescence. 290,000 compounds, 0.27% hits. calls only;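 active = fall in fluorescence gain of 50% or more versus controls, with final raw signal at or below 3038400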;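 also: plate controls were neutral control wells for no effect and wells lacking membranes for full effect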
# CR mimetic SO: yeast age-related superoxide inhibition as caloric restriction mimetic. S. cerevisiae aged cells, superoxide DHE fluorescence; active compounds read low. superoxide response (% of plate mean), % at 10 µM. 330,000 compounds, 0.18% hits. AID 2690;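 active = superoxide response under a set limit, about three screen SD below normal, cut at about 65% in these data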;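 also: yeast aged for seven days with compound at 30 °C before DHE staining; 100% = average MFI of all compound-treated wells on the plate with controls excluded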
# V-ATPase pHluor: yeast V-ATPase proton transport regulation by pHLuorin | S. cerevisiae, pHLuorin cytosolic pH fluorescence | response, % at 10 µM | 350,000 compounds, 0.37% hits; in the data active = response mostly above about 7.3%, no sharp cut-off; inactive = mostly below about 5.4%; also: actives read high
# KLK7 act conf: confirmation of human kallikrein-7 zymogen activators; 3,200 compounds, 68% hits; activation, % at 7 µM; AID 686949; shares compounds with KLK7 zymogen act; purified proKLK7, EDANS-DABCYL substrate fluorescence; scaled: vehicle 0, mature enzyme 100;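 active = activation, as change over the incubation, above the mean of all tested compounds plus 3 SD, cut at about 13% in these data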
# EDANS interfere: fluorescence interference counter-screen for KLK7 activators | shares compounds with KLK7 zymogen act | EDANS-DABCYL substrate fluorescence interference, no enzyme, 4 h; solvent 0%, active enzyme control 100% | activation, % at 7 µM | 3,200 compounds, 80% hits | AID 686952;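 active = activation above the all-compound mean plus 3 SD, ignoring values outside control-based bounds, cut at about 4.8% in these data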;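 also: value is the 4 h activation minus the activation read at time zero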
# K7 EDANS ctr: EDANS fluorescence interference in dose response, no enzyme; EDANS-DABCYL peptide fluorescence interference; shares compounds with KLK7 zymogen act; 250 compounds, 20% hits; AID 720493; EC50, µM;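 active = compounds that raise the fluorescence signal in this interference counterscreen, with EC50 at or below 10 µM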;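 also: intact quenched peptide substrate alone read at 355 nm excitation and 520 nm emission; signal is fluorescence gain from T0 to T4 after four hours at room temperature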
# Numbers without * were called inactive; i = inactive; ? = inconclusive; · = no result shown; + = active, no number. Rows were chosen to be rich in hits. Some 1.9% of all compounds tested hit in one or more screens of this group.
SMILES,T cell modulator,beta cell repl,KLK7 zymogen act,Rce1 inh,CR mimetic SO,V-ATPase pHluor,KLK7 act conf,EDANS interfere,others
CN(C)c1oc(/C=C/c2ccccc2)nc1C#N,787.7,-3.1,58.1*,i,111.3,-0.1,68.9*,61.7*,
CCc1ccc(NC(=O)Nc2cccs2)cc1,187.5,-7.0,0.0,i,111.0,5.3,·,·,
CCOC(=O)c1ccc(Oc2c(C)oc3c(CN4CCN(C)CC4)c(O)ccc3c2=O)cc1,164.4,-2.8,118.8*,?,96.6,2.1,75.9*,70.2*,
CCCCOCCCNC(=O)C[C@@H]1C[C@@]2(C(=O)OC)CCCCC=C2N(Cc2ccco2)C1=O,·,·,0.7,·,·,·,·,·,
Cc1ccc(C2C=C(c3ccccc3)Nc3nc(N4C(=O)CCC4=O)nn32)cc1 (stereo unspecified),·,1.9,90.8*,·,·,0.0,-53.1,-89.5,
O=c1ccc2cc3c4c(c2o1)CCCN4CCC3,131.2,3.5,88.8*,i,87.0,9.4,66.5*,73.2*,
CCCCC(=O)Nc1c(-c2ccc(OC)c(OC)c2)c(=O)c2ccccc2n1C,335.5,-1.2,-0.4,i,94.2,-6.2,·,·,
CC(=O)c1cc2c(cc1NC(=O)C1CN(C(C)=O)c3ccccc3O1)OCO2 (stereo unspecified),251.4,-1.1,0.8,·,116.7,-2.4,·,·,
CCNc1cc2oc(=O)c(CN3CCOCC3)c(C)c2cc1C,472.6,6.0,43.5*,·,95.7,-1.2,69.4*,78.3*,
COc1ccc(C2Nc3ccccc3C(=O)N2NC(=O)c2ccccc2)cc1OC (stereo unspecified),265.2,-1.6,3.7,i,102.8,-0.9,·,·,
CC(C)c1nc(C(=O)N2CCCC(N3CCN(c4cccc(Cl)c4)CC3)C2)cs1 (stereo unspecified),180.1,0.8,0.5,i,91.7,4.9,·,·,
COc1ccc2[nH]c3c(=S)nc[nH]c3c2c1,277.4,2.5,20.7*,i,89.0,-0.1,0.1,0.8,
COCCCn1c(CCC(=O)O)ccc1-c1cccs1,310.1,-1.7,12.7*,i,110.1,-0.3,6.9,8.7*,
Nc1c(C(=O)NCCN2CCOCC2)c2nc3ccccc3nc2n1-c1cccc(F)c1,123.3,-2.5,30.4*,+,106.3,-3.2,-70.6,-73.0,
CC[C@H]1C(c2ccc(F)cc2)=NN(c2ccccc2)[C@@H]1CO,·,·,21.9*,·,112.3,-3.2,-93.6,-120.4,
O=C(Nc1ccc(F)cc1)Nc1ccccc1F,460.9,-2.4,0.3,i,107.7,14.2,·,·,
Cc1cc(=O)oc2c3c(cc(OCC(=O)N4CCC[C@H]4C(=O)O)c12)OC(C)(C)CC3,219.9,1.5,34.8*,?,146.9,0.2,65.6*,64.5*,
Nc1nc2c(ncn2[C@@H]2O[C@H](C(=O)NCCCc3ccccc3)[C@@H](O)[C@H]2O)c(=O)[nH]1,·,·,-0.3,·,·,·,·,·,
Nc1cnnc(N/N=C\c2ccccc2)c1Cl,486.7,-2.8,13.3*,i,116.8,-2.3,2.3,2.9,
COc1ccc(-c2nc3ccc(N4CCN(C)CC4)cc3c(=O)[nH]2)cc1,226.6,0.4,14.2*,i,98.7,0.3,3.2,5.5*,
Nc1nc2ncccc2cc1C(=O)NC1CCCCC1,·,·,24.4*,·,·,·,19.5*,24.7*,
Cc1ccc(/C(N)=N/OC(=O)Cc2cccs2)cc1,378.5,-0.7,0.8,i,107.4,-2.3,·,·,
CC(=O)c1cc2c(s1)-c1cc(F)ccc1OC2,i,0.3,71.3*,·,100.8,4.4,68.6*,74.4*,
COc1cccc(-c2nnc(SCC(=O)Nc3cccc4ccccc34)n2Cc2ccco2)c1,·,·,0.0,·,·,·,·,·,
